Data set [1] is described as follows: folding enthalpy; higher = less favourable; fluorescence melt of hairpins on a sequencing array, two-state fit. The settings on record: sodium 0.088 M. An outline of the steps: (§1)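 Folding enthalpy and melting temperature were estimated with bootstrapped two-state fits and combined across four replicates by inverse-variance weighting, with fitted temperatures raised by 9.35 °C to match UV melts. The data were Cy3 fluorescence of library hairpins, with annealed Cy3 and quencher oligos, on a sequenced MiSeq flow cell in 50 mM Na-HEPES pH 8.0, 25 mM NaCl, imaged in 2.5 °C steps up to 60 °C and normalised to pre-quench Cy3 and control constructs.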

Data set [2] can be described thus: melting temperature; fluorescence melt of hairpins on a sequencing array, two-state fit, raised by 9.35 °C to match UV melts. The settings on record: sodium 0.088 M. In outline:
as §1

With GTTCACCGAAAGGTAAC (((.(((....)))))), in data set [1], the folding enthalpy is -16.3 kcal/mol. In addition, the Tm in data set [2] came to 36.3 °C.

GTTCACCGAAAGGTCAAC (((.(((....))).))): the folding enthalpy in data set [1] is -18.4 kcal/mol. Besides, the Tm in data set [2] was 33 °C.

On to GTTCACGAAAGTGAAAAC ((((((....)))..))), for which, in data set [1], the folding enthalpy was -11.7 kcal/mol. Moreover, the Tm in data set [2] was 40.5 °C.

On to GTTCACGAAAGTGGGAAC ((((((....)))..))), for which, in data set [1], the folding enthalpy is -13.3 kcal/mol. In data set [2], the Tm was determined as 35.4 °C.

For the sequence GTTCACGGAAACATGAAC (((((.(....).))))), the folding enthalpy in data set [1] was -21.1 kcal/mol. Moreover, the Tm in data set [2] was 36.6 °C.

GTTCACGGAAACGTGGAC ((.((((....)))).)): the folding enthalpy in data set [1] was -29.2 kcal/mol. Moreover, the Tm in data set [2] came out at 52.8 °C.

Turning to GTTCACTCGAAAGAGAAC (((..(((....)))))), in data set [1], the folding enthalpy was -9.99 kcal/mol. Also, the Tm in data set [2] stood at 27.8 °C.

For the sequence GTTCAGCGAAAGCTTAAC (((.(((....))).))), the folding enthalpy in data set [1] is -30.2 kcal/mol. Besides, the Tm in data set [2] is 40.9 °C.

For the sequence GTTCAGGGAAACTTGAGC (.(((.(....).))).), the folding enthalpy in data set [1] was -18.4 kcal/mol. For the same sequence, the Tm in data set [2] is 30.2 °C.

Take GTTCCAGGAAACTGGAAC (((((((....))))))): in data set [1], the folding enthalpy is -42.2 kcal/mol. The Tm in data set [2] was determined as 60.4 °C.

As for GTTCCAGGAAACTGGAGC (.(((((....))))).), the folding enthalpy in data set [1] was -19.6 kcal/mol. In data set [2], the Tm worked out at 47.2 °C.

As for GTTCCCGAAAGGGAAAC ((((((....))).))), in data set [1], the folding enthalpy was -12.6 kcal/mol. The Tm in data set [2] was 49.6 °C.

As for GTTCCCGAAAGGGACAAC ((((((....)))..))), the folding enthalpy in data set [1] was -8.79 kcal/mol. The Tm in data set [2] is 33.6 °C.

In the case of GTTCCCGGAAACGAGAAC ((((.((....)).)))), the folding enthalpy in data set [1] is -30.2 kcal/mol. In addition, the Tm in data set [2] was determined as 40.8 °C.

With GTTCCGAAAGGAAC (((((....))))), in data set [1], the folding enthalpy is -29.5 kcal/mol. Besides, the Tm in data set [2] was 66.9 °C.

With GTTCCGCGAAAGCGCAAC (((.(((....))).))), the folding enthalpy in data set [1] was -13.3 kcal/mol. In data set [2], the Tm came out at 38.4 °C.

With GTTCCGGGAAACCGGAGC (.(((((....))))).), the folding enthalpy in data set [1] was -22.4 kcal/mol. The Tm in data set [2] stood at 53.6 °C.

Turning to GTTCCGGGAAACTGGAGC (.(((.(....).))).), the folding enthalpy in data set [1] is -21.2 kcal/mol. Moreover, in data set [2], the Tm was found to be 36.1 °C.

Consider GTTCCTCGAAAGAGCAAC (((.(((....))).))), for which the folding enthalpy in data set [1] was -14.3 kcal/mol. In data set [2], the Tm is 29.4 °C.

Consider GTTCGACGAAAGTCAAAC (((.(((....))).))), for which, in data set [1], the folding enthalpy is -21.3 kcal/mol. Further, the Tm in data set [2] was determined as 41.7 °C.

As to GTTCGACGAAAGTCAAC (((.(((....)))))), the folding enthalpy in data set [1] was -15.8 kcal/mol. Also, in data set [2], the Tm is 36.8 °C.

As to GTTCGAGAAATCGAAC ((((((....)))))), in data set [1], the folding enthalpy is -39.8 kcal/mol. Moreover, the Tm in data set [2] turned out to be 54.9 °C.

Consider GTTCGAGGAAACTCGAAC (((((((....))))))), for which the folding enthalpy in data set [1] is -42.3 kcal/mol. The Tm in data set [2] worked out at 65 °C.

With GTTCGAGGAAACTTGGAC ((.(.((....)).).)), the folding enthalpy in data set [1] was -16 kcal/mol. Besides, the Tm in data set [2] turned out to be 31.2 °C.

Consider GTTCGCCGAAAGGCAAC (((.(((....)))))), for which the folding enthalpy in data set [1] was -12.5 kcal/mol. Moreover, in data set [2], the Tm was determined as 43.3 °C.

Consider GTTCGCGAAAGCGGCAAC ((((((....)))..))), for which, in data set [1], the folding enthalpy was -10.2 kcal/mol. In addition, in data set [2], the Tm is 26.8 °C.

Consider GTTCGCGAAAGCGGTAAC ((((((....)))..))), for which the folding enthalpy in data set [1] is -11 kcal/mol. In data set [2], the Tm came to 30.7 °C.

In the case of GTTCGCGAAAGCGTAAC ((((((....))).))), the folding enthalpy in data set [1] was -13.8 kcal/mol. Besides, the Tm in data set [2] came out at 48 °C.

In the case of GTTCGGCCGAAAGGCAAC (((..(((....)))))), the folding enthalpy in data set [1] was -6.89 kcal/mol. Besides, the Tm in data set [2] is 31.3 °C.

For the sequence GTTCGGCGAAAGCCAAC (((.(((....)))))), in data set [1], the folding enthalpy is -12.3 kcal/mol. Also, the Tm in data set [2] came to 42.9 °C.

For GTTCGGCGAAAGCCCAAC (((.(((....))).))), in data set [1], the folding enthalpy is -11.2 kcal/mol. Besides, the Tm in data set [2] worked out at 37.1 °C.

For the sequence GTTCGGGGAAACCCGAGC (.(((((....))))).), the folding enthalpy in data set [1] was -25.5 kcal/mol. Moreover, the Tm in data set [2] amounted to 53.3 °C.

In the case of GTTCGGGGAAACCTGAAC ((((.((....)).)))), the folding enthalpy in data set [1] is -38.9 kcal/mol. The Tm in data set [2] was 49.9 °C.

Consider GTTCGGGGAAACCTGAGC (.((.((....)).)).), for which, in data set [1], the folding enthalpy is -20.5 kcal/mol. Besides, the Tm in data set [2] was found to be 32.6 °C.

With GTTCGTCGAAAGACAAC (((.(((....)))))), the folding enthalpy in data set [1] is -17.2 kcal/mol. The Tm in data set [2] is 42.5 °C.

Take GTTCGTGGAAACACGGAC ((.((((....)))).)): the folding enthalpy in data set [1] was -42.5 kcal/mol. For the same sequence, the Tm in data set [2] turned out to be 54.5 °C.

For the sequence GTTCGTGGAAACATGAAC ((((.((....)).)))), the folding enthalpy in data set [1] was -37.7 kcal/mol. Further, the Tm in data set [2] came to 47.5 °C.

Values taken from the array DNA melting data of Ke et al. (doi:10.1101/2024.01.08.574731).
